Assay results from ChEMBL document CHEMBL5614410, “Design, Synthesis, and Evaluation of p53Y220C Acetylation Targeting Chimeras (AceTACs)” (J Med Chem, 2024).
Activity calls are given as the source filed them. The calls are words filed in the database; no cut-off is given here.

What was measured:
[1] = tested on: CREB-binding protein/Histone acetyltransferase p300/Cellular tumor antigen p53 (Homo sapiens), P04637+Q09472+Q92793 [Y220C]; assay: Induction of interaction between FLAG-tagged p53Y220C mutant (unknown origin) and p300/CBP expressed in human NCI-H1299 cells at 10 uM pretreated for 2 hrs with p300/CBP bromodomain binder, 4-(2-(5-(3,5-dimethylisoxazol-4-yl)-2-(3-fluoro-4-methoxyphenethyl)-1H-benzo[d]imidazol-1-yl)ethyl)morpholine followed by incubation with compound for 18 hrs by co-immunoprecipitation analysis; assay type: cell-based
How it was run: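 NCI-H1299 (p53Y220C) cells were pretreated for 2 h with a 10 μM p53Y220C binder or a 10 μM p300 binder, then given compound at 3 μM for 18 h. p53-FLAG pull-down was followed by Western blot analysis.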

NCI-H1299 [2] = assay: Antiproliferative activity against p53-null human NCI-H1299 cells assessed as reduction in cell viability at 0.47 to 15 uM incubated for 3 days by WST-8 assay; assay type: functional, cell-based; details: dose 0.47-15 µM, time 3.0 day
How it was run: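 p53-null NCI-H1299 cells were exposed to compound across the concentration series for 72 h before the viability read-out. Data are mean ± SD from three independent experiments.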

[3] = tested on: CREB-binding protein/Histone acetyltransferase p300/Cellular tumor antigen p53 (Homo sapiens), P04637+Q09472+Q92793 [Y220C]; assay: AceTAC activity at FLAG-tagged p53Y220C mutant (unknown origin) expressed in human NCI-H1299 cells expressing p300/CBP assessed as BAX mRNA expression at 3 uM incubated for 24 hrs by RT-PCR analysis; assay type: cell-based
How it was run: (§1)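 NCI-H1299 p53Y220C cells were treated with DMSO or compound at 3 μM for 24 h. mRNA of p53-target genes was measured by RT-qPCR, normalised to GAPDH and expressed relative to DMSO control. Values are mean ± SD of three independent experiments.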

[4] = Cytotoxicity against human PNT2 cells assessed as inhibition of cell growth at 10 uM incubated for 72 hrs by WST-8 assay; assay type: toxicity, cell-based
How it was run: (§2)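 U2OS (WT p53) or normal prostate PNT2 cells were treated for 72 h at the indicated concentrations. Viability is mean ± SD of technical triplicates from two biological experiments.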

[5] = tested on: CREB-binding protein/Histone acetyltransferase p300/Cellular tumor antigen p53 (Homo sapiens), P04637+Q09472+Q92793 [Y220C]; assay: Induction of interaction between FLAG-tagged p53Y220C mutant (unknown origin) and p300/CBP expressed in human NCI-H1299 cells assessed as ternary complex formation at 10 uM incubated for 24 hrs by co-immunoprecipitation analysis; assay type: cell-based
How it was run: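 NCI-H1299 p53-null and p53Y220C cells were treated with DMSO or compound at 10 μM for 24 h. p53-FLAG pull-down was followed by Western blotting for associated p300. Representative of two independent experiments.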

[6] = tested on: CREB-binding protein/Histone acetyltransferase p300/Cellular tumor antigen p53 (Homo sapiens), P04637+Q09472+Q92793 [Y220C]; assay: AceTAC activity at FLAG-tagged p53Y220C mutant (unknown origin) expressed in human NCI-H1299 cells expressing p300/CBP assessed as increase in p53 acetylation at lysine 382 residue at 10 uM pretreated for 2 hrs with p300/CBP bromodomain binder, 4-(2-(5-(3,5-dimethylisoxazol-4-yl)-2-(3-fluoro-4-methoxyphenethyl)-1H-benzo[d]imidazol-1-yl)ethyl)morpholine followed by incubation with compound for 18 hrs by western blot analysis; assay type: cell-based
BXPC-3 = assay: Antiproliferative activity against human BXPC-3 cells harboring p53Y220C mutant assessed as inhibition of cell growth incubated for 72 hrs by WST-8 assay; assay type: functional
How it was run: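 BxPC3 or NUGC-3 cells were treated with DMSO or compound over a concentration range for 72 h before the viability read-out. Values are mean ± SD of technical triplicates from three biological experiments.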

[7] = Plasma concentration in Swiss albino mouse at 50 mg/kg, ip measured after 8 hrs by LC-MS/MS analysis; assay type: ADME, organism-based
How it was run: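 Swiss albino mice received a single 50 mg/kg intraperitoneal injection. Plasma levels were followed over 8 h. Each point is the mean ± SEM of three mice.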

NCI-H1299 [8] = assay: Antiproliferative activity against human NCI-H1299 cells expressing p53Y220C mutant assessed as reduction in cell viability incubated for 3 days by WST-8 assay; assay type: functional
How it was run: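 NCI-H1299 p53Y220C cells were exposed to compound over a concentration range for 72 h, in some runs after 72 h of control or p300 siRNA, before the viability read-out. Values are mean ± SD of three independent experiments.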

NCI-H1299 [9] = assay: Antiproliferative activity against human NCI-H1299 cells expressing p53Y220C mutant and transfected with p300 siRNA assessed as reduction in cell viability at 0.47 to 15 uM incubated for 3 days by WST-8 assay; assay type: functional, cell-based; details: dose 0.47-15 µM, time 3.0 day
How it was run: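 NCI-H1299 p53Y220C cells were first transfected with p300 siRNA for 72 h, then exposed to compound across the concentration series for 72 h. Viability is mean ± SD from three independent experiments.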

[10] = Toxicity in Swiss albino mouse assessed as tolerability at 50 mg/kg, ip measured for 8 hrs; assay type: organism-based; details: in vivo
[11] = tested on: CREB-binding protein/Histone acetyltransferase p300/Cellular tumor antigen p53 (Homo sapiens), P04637+Q09472+Q92793 [Y220C]; assay: AceTAC activity at p53Y220C mutant in human NUGC-3 cells expressing p300/CBP assessed as increase in p53 acetylation at lysine 382 residue incubated for 24 hrs by western blot analysis; assay type: cell-based; details: dose 1-10 µM
How it was run: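 BxPC3 or NUGC-3 cells, which express p53Y220C endogenously, were treated with DMSO or compound at 1, 3 or 10 μM for 24 h. Lysates were Western blotted for p53 and p53K382ac, with vinculin as loading control. Representative of two independent experiments.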

[12] = tested on: CREB-binding protein/Histone acetyltransferase p300/Cellular tumor antigen p53 (Homo sapiens), P04637+Q09472+Q92793 [Y220C]; assay: AceTAC activity at FLAG-tagged p53Y220C mutant (unknown origin) expressed in human NCI-H1299 cells expressing p300/CBP assessed as stabilization of protein by measuring increase in aggregation temperature at 100 uM incubated for 1 hr at 32 to 50 degC by CETSA analysis; assay type: cell-based
How it was run: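 For CETSA, NCI-H1299 (p53Y220C) stable cells were treated with DMSO or 100 μM compound for 1 h, then heated at 32 to 50 °C. Soluble p53 was detected by Western blot. Representative of at least two independent experiments.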

[13] = tested on: CREB-binding protein/Histone acetyltransferase p300/Cellular tumor antigen p53 (Homo sapiens), P04637+Q09472+Q92793 [Y220C]; assay: AceTAC activity at FLAG-tagged p53Y220C mutant (unknown origin) expressed in human NCI-H1299 cells expressing p300/CBP assessed as increase in p53 acetylation at lysine 382 residue at 3 uM incubated for 24 hrs by western blot analysis; assay type: cell-based
How it was run: (§3)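 NCI-H1299 (p53Y220C) cells were treated at 0.1–10 μM (0.1, 0.3, 1, 3 or 10 μM) for 24 h. Lysates were Western blotted for p53 and p53K382ac, with vinculin as loading control. p53K382ac was normalised to total p53Y220C and quantified from two or three independent experiments.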

[14] = tested on: CREB-binding protein/Histone acetyltransferase p300/Cellular tumor antigen p53 (Homo sapiens), P04637+Q09472+Q92793 [Y220C]; assay: AceTAC activity at FLAG-tagged p53Y220C mutant (unknown origin) expressed in human NCI-H1299 cells expressing p300/CBP assessed as upregulation of GADD45A mRNA expression at 3 uM incubated for 24 hrs by RT-PCR analysis; assay type: cell-based; how it was run: as §1
U2OS = assay: Cytotoxicity against human U2OS cells harboring wild type p53 assessed as inhibition of cell growth incubated for 72 hrs by WST-8 assay; assay type: toxicity, cell-based; how it was run: as §2
[15] = molecular target: CREB-binding protein/Histone acetyltransferase p300/Cellular tumor antigen p53 (Homo sapiens, UniProt P04637+Q09472+Q92793, Y220C); assay: (§4) AceTAC activity at FLAG-tagged p53Y220C mutant (unknown origin) expressed in human NCI-H1299 cells expressing p300/CBP assessed as increase in p53 acetylation at lysine 382 residue incubated for 24 hrs by western blot analysis; assay type: cell-based; how it was run: as §3
[16] = tested on: CREB-binding protein/Histone acetyltransferase p300/Cellular tumor antigen p53 (Homo sapiens), P04637+Q09472+Q92793 [Y220C]; assay: as §4; assay type: cell-based; how it was run: as §3
PNT2 = assay: Cytotoxicity against human PNT2 cells assessed as inhibition of cell growth incubated for 72 hrs by WST-8 assay; assay type: toxicity, cell-based; details: pnt2, 72 h; how it was run: as §2

SMILES: CCn1c2ccc(CNCCOCCOCCOCCC(=O)NCCOc3ccc(CCc4nc5cc(-c6c(C)noc6C)ccc5n4CCN4CCOCC4)cc3F)cc2c2ccc(-c3cc(C)cs3)cc21
- Activity [1]: inactive
- Activity (NCI-H1299 [2]): inactive
- Activity [3]: inactive
- inhibition at 72 h, 10 µM [4]: ~30%
- Activity [5]: Active
- Activity [6]: inactive
- GI50 (BXPC-3): 2.16 µM
- concentration at 8 h [7]: > 400 nM
- GI50 (NCI-H1299 [8]; NCI-H1299, 72 h, time 3 day): 3 µM
- Activity (NCI-H1299 [8]; time 3.0 day): Dose-Dependent Effect
- Activity (NCI-H1299 [9]): inactive
- Activity [10]: Non-Toxic
- Activity [11]: Dose-Dependent Effect
- ΔTm [12]: 4.3 °C
- Activity [13]: Active
- Activity [14]: Active
- GI50 (U2OS): > 10 µM
- EC50 [15]: 1.52 µM
- Activity [16]: Dose-Dependent Effect
- GI50 (PNT2): > 10 µM
